Measurements as given in ChEMBL document CHEMBL1149551, “Novel selective PPARdelta agonists: optimization of activity by modification of alkynylallylic moiety” (Bioorg Med Chem Lett, 2007).
pEC50: −log10 of the molar value.

Tests used:
[1] = biological target: T1, Peroxisome proliferator-activated receptor alpha (Homo sapiens, UniProt Q07869); test: Agonist activity at human PPARalpha by transactivation assay; format: functional
T1 sequence (Q07869 whole entry): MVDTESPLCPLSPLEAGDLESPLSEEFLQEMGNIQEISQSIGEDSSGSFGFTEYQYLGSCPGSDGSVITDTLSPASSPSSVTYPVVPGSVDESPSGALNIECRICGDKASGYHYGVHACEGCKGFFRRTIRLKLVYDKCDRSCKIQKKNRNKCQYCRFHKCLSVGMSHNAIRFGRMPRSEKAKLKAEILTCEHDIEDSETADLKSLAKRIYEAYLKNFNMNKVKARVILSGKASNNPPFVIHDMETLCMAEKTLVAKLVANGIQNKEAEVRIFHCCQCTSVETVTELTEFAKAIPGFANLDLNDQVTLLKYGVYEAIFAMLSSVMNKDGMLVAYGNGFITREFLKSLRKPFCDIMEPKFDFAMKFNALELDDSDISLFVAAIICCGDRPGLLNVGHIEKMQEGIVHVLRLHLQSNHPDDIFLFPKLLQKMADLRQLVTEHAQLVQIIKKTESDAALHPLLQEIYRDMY

[2] = biological target: T2, Peroxisome proliferator-activated receptor alpha (Homo sapiens) (UniProt Q07869); test: Agonist activity at human PPARalpha by transactivation assay relative to NNC 61-4655; format: functional
T2 sequence (whole entry): T1 sequence (Q07869 whole entry)
Summary of the method: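 Transactivation run in at least three separate experiments, each at five or more concentrations from 0.001 to 30 µM. EC50 is the concentration giving half of the compound's own maximal activity, reported as the mean. Efficacy is given relative to the maximal activity of the reference PPARα agonist.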

[3] = biological target: T3, Peroxisome proliferator-activated receptor delta (Homo sapiens, UniProt Q03181)
T3 sequence (Q03181 whole entry): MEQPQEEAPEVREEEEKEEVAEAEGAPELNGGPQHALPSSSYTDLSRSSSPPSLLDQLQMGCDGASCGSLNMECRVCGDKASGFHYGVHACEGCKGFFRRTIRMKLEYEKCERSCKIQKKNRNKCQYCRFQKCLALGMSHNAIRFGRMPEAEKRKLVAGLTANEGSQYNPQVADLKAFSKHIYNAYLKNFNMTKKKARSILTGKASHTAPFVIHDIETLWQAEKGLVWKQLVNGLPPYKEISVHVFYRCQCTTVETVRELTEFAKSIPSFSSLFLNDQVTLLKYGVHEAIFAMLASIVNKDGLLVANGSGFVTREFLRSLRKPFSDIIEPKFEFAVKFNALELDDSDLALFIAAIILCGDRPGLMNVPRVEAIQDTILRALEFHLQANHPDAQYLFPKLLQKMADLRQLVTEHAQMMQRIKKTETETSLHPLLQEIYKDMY

[4] = biological target: T4, Peroxisome proliferator-activated receptor gamma (Homo sapiens, UniProt P37231); format: functional
T4 sequence (P37231 whole entry): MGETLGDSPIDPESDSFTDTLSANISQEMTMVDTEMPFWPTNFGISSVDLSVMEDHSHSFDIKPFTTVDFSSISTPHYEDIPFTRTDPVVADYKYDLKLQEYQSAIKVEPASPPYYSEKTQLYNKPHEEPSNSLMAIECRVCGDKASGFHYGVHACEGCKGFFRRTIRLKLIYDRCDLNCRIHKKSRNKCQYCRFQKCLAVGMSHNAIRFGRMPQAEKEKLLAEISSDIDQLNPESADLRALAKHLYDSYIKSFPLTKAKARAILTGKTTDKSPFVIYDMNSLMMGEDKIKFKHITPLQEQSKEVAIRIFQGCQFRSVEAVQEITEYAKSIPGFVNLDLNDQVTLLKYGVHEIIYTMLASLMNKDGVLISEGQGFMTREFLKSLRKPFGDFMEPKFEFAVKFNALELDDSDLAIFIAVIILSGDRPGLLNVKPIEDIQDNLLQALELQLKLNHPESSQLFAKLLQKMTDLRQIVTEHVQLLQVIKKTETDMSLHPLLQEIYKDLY

Structure (SMILES) | pEC50 [1] | %max [2] [%] | pEC50 [3] | pEC50 [4]
Cc1cc(OC/C=C\C(C#Cc2ccc(C(F)(F)F)cc2)c2ccc(Br)cc2)ccc1OCC(=O)O (stereo unspecified) | < 5.00 | > 19 | 6.89 | –
Cc1cc(SC/C=C\C(C#Cc2ccccc2)c2ccc(Br)cc2)ccc1OCC(=O)O (stereo unspecified) | < 5.00 | > 24 | 6.80 | < 5.00
Cc1cc(OC/C=C\C(C#Cc2ccccn2)c2ccc(Br)cc2)ccc1OCC(=O)O (stereo unspecified) | < 5.00 | > 22 | 6.62 | –
CCO[C@@H](Cc1ccc(OC/C=C(\C#Cc2ccccc2)c2ccccc2)cc1)C(=O)O | < 5.00 | – | – | < 5.00
Cc1cc(SCc2sc(-c3ccc(C(F)(F)F)cc3)nc2C)ccc1OCC(=O)O | – | 68 | – | –
Cc1cc(OC/C=C(\C#Cc2ccccc2)c2ccc(Br)cc2)ccc1OCC(=O)O | – | < 10 | – | –
Cc1cc(SC/C=C/C#Cc2ccccc2)ccc1OCC(=O)O | 4.85 | – | 4.92 | –
Cc1cc(OC/C=C\C(C#Cc2ccccc2)c2cnc3ccccc3c2)ccc1OCC(=O)O (stereo unspecified) | 5.39 | 33 | – | 5.18
COc1ccc(C#CC(/C=C\CSc2ccc(OCC(=O)O)c(C)c2)c2ccc(-c3ccccc3)cc2)cc1 (stereo unspecified) | < 5.00 | > 58 | 7.96 | < 5.00
Cc1ccc(-c2ccc(/C(C#Cc3ccccc3)=C/COc3ccc(OCC(=O)O)c(C)c3)cc2)s1 | < 5.00 | > 60 | – | < 5.00
Cc1cc2cc(C(C#Cc3ccc(F)cc3)/C=C\COc3ccc(OCC(=O)O)c(C)c3)ccc2o1 (stereo unspecified) | < 5.00 | > 41 | – | < 5.00
CN(CCOc1ccc(CC2SC(=O)NC2=O)cc1)c1ccccn1 (stereo unspecified) | – | > 24 | – | –
Cc1ccc(C#CC(/C=C\COc2ccc(OCC(=O)O)c(C)c2)c2ccc(Br)cc2)s1 (stereo unspecified) | < 5.00 | > 15 | 6.66 | –
CCO[C@@H](Cc1ccc(OC/C=C/C#Cc2ccccc2)cc1)C(=O)O | 8.00 | – | 5.19 | 5.59
Cc1cc2cc(C(C#Cc3ccc(C)s3)/C=C\COc3ccc(OCC(=O)O)c(C)c3)ccc2o1 (stereo unspecified) | 5.24 | < 10 | 6.82 | < 5.00
Cc1cc(OC/C=C(\C#Cc2ccccc2)c2ccccc2)ccc1OCC(=O)O | – | < 10 | – | –
